Here are results for eight compounds from paper PMC5902032 (European journal of medicinal chemistry, 2018).

The target in data set [1] is P. falciparum NF54-HGL gametocytes. Briefly: NF54-HGL gametocyte luciferase assay. In kind it is cell-based, Plasmodium falciparum. Particulars: read-out: GCT: NF54-HGL IC50. In outline: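 Gametocytes came from a flask inoculated with 1% asexual parasites at 5% haematocrit in RPMI1640 with 10% human serum. Asexual stages were cleared with 50 mM NAG on days 4–9. Mostly stage IV cells were Percoll-purified on day 11 and plated at 5000 per well (final DMSO 0.1%). After 72 h at 37 °C, 3% O2, 4% CO2, viability was read as ONE-Glo luminescence.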

Data set [2] concerns P. falciparum W2 (CQ-R) strain. Briefly: Antiplasmodial activity against W2 strain. It counts as cell-based, Plasmodium falciparum. Particulars: read-out: W2 IC50.
Data set [3] deals with P. falciparum strain NF54 asexual blood stage parasites. Briefly: NF54 asexual blood stage Sybrgreen DNA replication assay. In kind it is cell-based, Plasmodium falciparum. Conditions: read-out: NF54 IC50, CQ-S strain, 72 h. Summed up:
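Asexual NF54 parasites were seeded at 0.83% parasitaemia and 1.5% haematocrit in RPMI1640 with 10% human serum. Serial dilutions were made from DMSO stocks in medium (final DMSO 0.1%). Plates were incubated 72 h at 37 °C under 3% O2 and 4% CO2. Growth was read as SYBR Green fluorescence.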

Data set [4] relates to P. falciparum D10 (CQ-S) strain. Briefly: Antiplasmodial activity against D10 strain. In kind it is cell-based, Plasmodium falciparum. Particulars: read-out: D10 IC50.
Data set [5] concerns the target P. falciparum 3D7elo1-pfs16-CBG99 late-stage gametocytes. In words: Gametocytocidal luciferase-based assay, 3D7elo1-pfs16-CBG99. In kind it is cell-based, Plasmodium falciparum. Conditions: read-out: GCT: 3D7elo1-pfs16-CBG99 IC50, 72 h.
For data set [6], the system named is Langendorff-isolated rat hearts. Briefly: Cardiac mechanical function and ECG in Langendorff-isolated rat hearts. Conditions: for Effect on left ventricular pressure (LVP): concentration-effect relationship; for Effect on coronary perfusion pressure (CPP): data not shown. In outline: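 Rats heparinised (5000 U/kg) with xylazine (4 mg/kg), decapitated. Hearts perfused retrogradely via aorta at 10 mL/min with Krebs-Henseleit (95% O2-5% CO2, pH 7.4, 37 °C), equilibrated ≥20 min before drug. LVP by intraventricular latex balloon (end-diastolic 10 mmHg), systolic minus diastolic. CPP by inflow-line transducer. Surface ECG at 1 kHz: RR, HR, PQ, QRS, QT, Bazett-corrected QTc.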

Data set [7] deals with male and female NF54 gametes. Particulars: cited from earlier work.
Data set [8] has as its system P. falciparum asexual and sexual stages. Particulars: read-out: IC50 against P. falciparum asexual and sexual stages; cited from earlier work.
Data set [9] concerns the target T1, PfPMT (Plasmodium falciparum, UniProt Q8IDQ9).
T1 sequence (Q8IDQ9 1-266): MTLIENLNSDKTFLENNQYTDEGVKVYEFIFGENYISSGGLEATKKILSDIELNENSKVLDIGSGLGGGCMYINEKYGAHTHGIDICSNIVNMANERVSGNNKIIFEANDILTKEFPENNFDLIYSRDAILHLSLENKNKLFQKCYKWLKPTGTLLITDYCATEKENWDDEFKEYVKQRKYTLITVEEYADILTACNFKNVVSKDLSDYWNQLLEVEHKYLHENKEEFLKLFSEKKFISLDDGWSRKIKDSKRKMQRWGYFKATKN
In words: PfPMT radiochemical methyltransferase assay. In kind it is biochemical. Particulars: 100 μM. Summed up:
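Recombinant PfPMT was expressed in and purified from E. coli. Activity was measured radiochemically with 2 µg enzyme in 0.1 M Hepes-KOH pH 8.0, 2 mM Na2EDTA, 10% glycerol and 5% DMSO. The reaction contained 30 µM SAM (including 100 nCi [methyl-14C]SAM) and 55 µM phosphoethanolamine. Inhibitors were screened at 100 µM; values are mean ± SD, n = 3.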

Data set [10] relates to late stages Plasmodium gametocytes. Conditions: read-out: in vitro IC50 against late stages Plasmodium gametocytes; different published assays; cited from earlier work.
Data set [11] deals with P. berghei liver stages. In words: P. berghei liver-stage analysis in mouse primary hepatocytes. In kind it is cell-based, Plasmodium berghei. In outline:
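Mouse primary hepatocytes were infected with 20'000 mCherry-expressing P. berghei ANKA sporozoites. From 2 h post-infection, cells received a range of test compound concentrations or a matching DMSO control, with medium and drug renewed at 24 h. At 48 h, parasite number and size in unfixed cells were measured by automated microscopy (n = 4, SD). Groups were compared by one-way ANOVA with Dunnett's test.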

Data set [12] addresses Cav1.2 channels (Rattus norvegicus, UniProt P22002). Briefly: Whole-cell patch-clamp of IBa1.2 in single rat tail artery myocytes. In kind it is cell-based. Particulars: 30 μM. In outline: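 Rat tail artery myocytes were isolated enzymatically (collagenase, 37 °C, 40–45 min), kept at 4 °C and used within two days. Whole-cell patch-clamp was run at 20–22 °C. The external solution held 5 mM Ba2+ and 30 mM TEA; the pipette solution was Cs+-based (pCa 8.4, pH 7.4). IBa was evoked by 250-ms pulses to 0 mV from −50 mV at 0.067 Hz, with recording once current had stabilised.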
On the technique in general: In patch-clamp work, channel activity is measured electrically.

Read-outs that look alike come from different tables or passages of the source.

Sequence of Cav1.2 channels (P22002 whole entry): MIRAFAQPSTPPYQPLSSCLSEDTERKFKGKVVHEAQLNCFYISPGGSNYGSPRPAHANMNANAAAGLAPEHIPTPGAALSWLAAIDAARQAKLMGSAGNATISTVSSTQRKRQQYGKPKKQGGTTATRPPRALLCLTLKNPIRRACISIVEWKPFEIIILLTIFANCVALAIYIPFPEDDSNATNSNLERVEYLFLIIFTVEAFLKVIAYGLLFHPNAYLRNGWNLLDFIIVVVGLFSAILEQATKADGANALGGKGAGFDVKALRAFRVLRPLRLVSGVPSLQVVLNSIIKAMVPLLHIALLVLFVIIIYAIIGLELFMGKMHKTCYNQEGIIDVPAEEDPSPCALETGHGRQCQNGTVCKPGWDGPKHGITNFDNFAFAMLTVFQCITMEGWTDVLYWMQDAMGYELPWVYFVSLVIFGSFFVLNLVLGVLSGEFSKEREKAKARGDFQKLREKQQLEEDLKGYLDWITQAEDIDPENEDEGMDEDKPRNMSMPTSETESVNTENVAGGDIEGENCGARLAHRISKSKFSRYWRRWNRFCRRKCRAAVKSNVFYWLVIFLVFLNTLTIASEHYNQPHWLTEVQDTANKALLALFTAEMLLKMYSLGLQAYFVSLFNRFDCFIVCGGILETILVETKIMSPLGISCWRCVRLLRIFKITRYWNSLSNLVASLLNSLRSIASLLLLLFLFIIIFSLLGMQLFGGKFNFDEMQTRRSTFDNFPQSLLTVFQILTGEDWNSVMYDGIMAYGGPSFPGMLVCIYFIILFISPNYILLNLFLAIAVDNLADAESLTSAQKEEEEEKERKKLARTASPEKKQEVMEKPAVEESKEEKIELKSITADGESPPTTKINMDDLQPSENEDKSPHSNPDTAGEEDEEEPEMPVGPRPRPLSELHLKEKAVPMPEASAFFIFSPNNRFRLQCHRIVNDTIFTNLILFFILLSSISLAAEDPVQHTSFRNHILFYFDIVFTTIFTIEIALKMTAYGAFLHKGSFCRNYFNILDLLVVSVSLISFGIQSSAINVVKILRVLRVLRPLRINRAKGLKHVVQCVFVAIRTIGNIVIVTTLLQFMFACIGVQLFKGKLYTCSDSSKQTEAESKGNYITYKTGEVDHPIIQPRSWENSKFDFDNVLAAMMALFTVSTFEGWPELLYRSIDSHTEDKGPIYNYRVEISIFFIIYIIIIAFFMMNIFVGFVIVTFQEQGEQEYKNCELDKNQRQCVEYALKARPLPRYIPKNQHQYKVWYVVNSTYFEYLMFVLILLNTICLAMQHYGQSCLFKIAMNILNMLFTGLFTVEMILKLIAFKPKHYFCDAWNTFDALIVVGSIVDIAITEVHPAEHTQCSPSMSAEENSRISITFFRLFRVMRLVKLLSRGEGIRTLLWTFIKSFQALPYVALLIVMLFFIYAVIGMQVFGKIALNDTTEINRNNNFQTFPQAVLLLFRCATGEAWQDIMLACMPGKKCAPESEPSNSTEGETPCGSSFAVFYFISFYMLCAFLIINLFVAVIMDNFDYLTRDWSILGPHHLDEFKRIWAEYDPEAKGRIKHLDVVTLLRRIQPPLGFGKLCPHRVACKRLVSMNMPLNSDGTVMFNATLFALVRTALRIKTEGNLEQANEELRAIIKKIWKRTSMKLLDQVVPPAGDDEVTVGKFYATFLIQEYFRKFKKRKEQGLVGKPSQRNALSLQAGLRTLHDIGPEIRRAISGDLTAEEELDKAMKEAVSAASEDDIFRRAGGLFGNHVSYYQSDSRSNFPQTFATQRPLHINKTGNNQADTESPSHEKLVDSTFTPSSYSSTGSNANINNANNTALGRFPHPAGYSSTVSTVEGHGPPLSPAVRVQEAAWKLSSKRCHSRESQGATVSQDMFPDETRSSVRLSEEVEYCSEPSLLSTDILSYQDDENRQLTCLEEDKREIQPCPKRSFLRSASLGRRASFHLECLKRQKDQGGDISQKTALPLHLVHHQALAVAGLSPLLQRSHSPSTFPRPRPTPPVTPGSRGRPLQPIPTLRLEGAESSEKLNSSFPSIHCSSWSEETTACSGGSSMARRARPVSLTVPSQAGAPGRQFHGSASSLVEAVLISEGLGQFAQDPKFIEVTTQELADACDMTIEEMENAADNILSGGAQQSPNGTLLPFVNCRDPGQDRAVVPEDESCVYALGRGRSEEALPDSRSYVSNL
Sequence of Cav1.2 channels (P54290 25-944 partner limits assumed): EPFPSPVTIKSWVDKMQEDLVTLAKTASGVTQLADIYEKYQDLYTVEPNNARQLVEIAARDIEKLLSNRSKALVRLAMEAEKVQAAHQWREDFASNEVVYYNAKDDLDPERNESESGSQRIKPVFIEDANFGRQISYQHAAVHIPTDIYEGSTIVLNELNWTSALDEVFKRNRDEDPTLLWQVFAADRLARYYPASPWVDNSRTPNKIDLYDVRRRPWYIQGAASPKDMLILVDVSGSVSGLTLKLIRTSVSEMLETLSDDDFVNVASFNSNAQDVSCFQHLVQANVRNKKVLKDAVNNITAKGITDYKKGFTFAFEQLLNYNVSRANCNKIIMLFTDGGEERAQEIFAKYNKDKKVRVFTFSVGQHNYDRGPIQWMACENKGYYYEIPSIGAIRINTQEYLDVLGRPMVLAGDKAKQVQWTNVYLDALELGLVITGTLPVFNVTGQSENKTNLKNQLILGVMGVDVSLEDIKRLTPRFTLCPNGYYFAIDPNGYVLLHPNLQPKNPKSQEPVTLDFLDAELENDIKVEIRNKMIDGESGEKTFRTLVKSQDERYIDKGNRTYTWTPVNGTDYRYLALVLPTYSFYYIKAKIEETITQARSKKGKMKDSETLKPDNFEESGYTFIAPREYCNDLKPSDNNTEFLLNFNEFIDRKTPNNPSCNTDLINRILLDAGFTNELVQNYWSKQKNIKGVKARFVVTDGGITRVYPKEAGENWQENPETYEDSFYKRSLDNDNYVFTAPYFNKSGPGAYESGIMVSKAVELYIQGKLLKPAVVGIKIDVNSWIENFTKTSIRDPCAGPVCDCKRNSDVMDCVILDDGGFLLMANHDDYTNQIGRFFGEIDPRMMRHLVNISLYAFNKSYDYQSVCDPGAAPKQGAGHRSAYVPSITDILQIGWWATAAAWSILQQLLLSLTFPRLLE
Sequence of Cav1.2 channels (P54290 945-1091 partner limits assumed): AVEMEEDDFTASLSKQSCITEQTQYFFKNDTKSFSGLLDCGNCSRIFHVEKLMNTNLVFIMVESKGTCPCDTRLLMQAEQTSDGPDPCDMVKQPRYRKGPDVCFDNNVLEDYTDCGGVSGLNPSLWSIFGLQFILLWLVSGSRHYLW
Sequence of Cav1.2 channels (P54287 whole entry partner): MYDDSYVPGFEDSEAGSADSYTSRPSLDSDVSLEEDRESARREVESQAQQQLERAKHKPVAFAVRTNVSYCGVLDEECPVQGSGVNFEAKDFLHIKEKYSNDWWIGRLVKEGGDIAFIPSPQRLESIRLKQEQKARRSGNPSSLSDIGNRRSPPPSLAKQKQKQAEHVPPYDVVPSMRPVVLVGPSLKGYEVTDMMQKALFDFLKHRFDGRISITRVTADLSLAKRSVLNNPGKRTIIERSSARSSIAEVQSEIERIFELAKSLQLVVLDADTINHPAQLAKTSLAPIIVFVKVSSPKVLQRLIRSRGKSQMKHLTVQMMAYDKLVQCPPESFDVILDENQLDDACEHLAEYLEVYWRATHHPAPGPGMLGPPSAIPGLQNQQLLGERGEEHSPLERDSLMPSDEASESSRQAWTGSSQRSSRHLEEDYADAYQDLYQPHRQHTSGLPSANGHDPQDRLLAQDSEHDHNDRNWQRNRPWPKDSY

For the compound “1-(5-Bromobenzothiophen-2-yl)-N-(piperidin-4-ylmethyl)methanamine [Compound 32]”, the IC50 in data set [1] (gametocytes predominantly stage IV, 72 h, luminescence) came out at 53 nM; in [2] (CQ-R strain, 72 h, pLDH), 1500 nM; in data set [3], 730 nM; in [4] (CQ-S strain, 72 h, pLDH) it was 1000 nM; in data set [5] (late-stage gametocytes (stage IV–V), luciferase), 1400 nM.
For `CCN(CC)CCCC(C)Nc1ccnc2cc(Cl)ccc12` (stereo not shown) [Chloroquine, reference compound], the IC50 in data set [2] (Plasmodium falciparum, W2, 72 h) was 310 nM; in data set [4] (Plasmodium falciparum, D10, 72 h), 26 nM.
In the case of `Clc1cc(Br)ccc1-c1ccc(CNCC2CCNCC2)o1` [Compound 1, 1-(5-(4-Bromo-2-chlorophenyl)furan-2-yl)-N-(piperidin-4-ylmethyl)methanamine], in data set [6], the Sinus arrhythmia is 3 out of 4, the “Effect on left ventricular pressure (LVP)” value is listed as “reduced left ventricular pressure (LVP) in a concentration-dependent manner” and the “Effect on coronary perfusion pressure (CPP)” value is “leaving unaltered coronary perfusion pressure”. In addition, in data set [7], the “Activity on male and female NF54 gametes” value is “activity on both male and female NF54 gametes”. In addition, the IC50 in [8] was less than 1000 nM. Further, in data set [9], the “Inhibitory activity against PfPMT” value was “weak activity”. Further, the IC50 in [10] is less than 1000 nM.
For `CN(C)CCCNCc1ccc(-c2ccc(F)c(Cl)c2)o1` [Compound 2, N-[(5-(3-chloro-4-fluorophenyl)furan-2-yl)methyl]-N′,N′-dimethylpropane-1,3-diamine, reference compound], the IC50 in [10] was less than 1000 nM.
As to `N#Cc1ccc(-c2ccc(CNCC3CCNCC3)o2)cc1` [Compound 24, 1-(5-(4-Cyanophenyl)furan-2-yl)-N-(piperidin-4-3ylmethyl)methanamine], the “Inhibitory activity against PfPMT” value in data set [9] is “weak activity”.
In the case of `Clc1ccc(-c2ccc(CNCC3CCNCC3)o2)c(-c2ccccc2)c1` [Compound 25, 1-(5-(2-Phenyl-4-chlorophenyl)furan-2-yl)-N-(piperidin-4-ylmethyl)methanamine], in [6], the “Effect on left ventricular pressure (LVP)” value is on record as “reduced left ventricular pressure (LVP) in a concentration-dependent manner” and the “Effect on coronary perfusion pressure (CPP)” value is given as “leaving unaltered coronary perfusion pressure”. In addition, the Parasite sizes result in [11] (48 hpi, mouse primary hepatocytes, different concentrations) is “Neither parasite numbers (Figure 2A) nor parasite sizes (Figure 2B) were significantly influenced”. Besides, in data set [11] (48 h, mouse primary hepatocytes, different concentrations), the “Parasite numbers per well” value is “no liver stage activity”. Also, the Detached cell formation result in data set [11] (detached cells at 65 hpi vs 48 h number) is reported as “Neither concentration tested significantly inhibited detached cell formation”. In data set [12], the “Effect on IBa1.2 current” value is reported as “blocked the current”.
With `C[N+](C)(CCCNCc1ccc(-c2ccc(Cl)cc2Br)o1)Cc1ccccc1.[Cl-]` [Compound 48, N-Benzyl-3-[(5-(4-chloro-2-bromophenyl)furan-2-yl-methyl)amino]-N,N-dimethylpropan-1-ammonium chloride], in data set [9], the “Inhibitory activity against PfPMT” value is “weak activity”.
Regarding `CC[C@H](C)[C@H](NC(=O)[C@H]([C@@H](C)CC)N(C)C(C)=O)C(=O)N[C@H](C(=O)N[C@@H](CC(C)C)C(=O)[C@@]1(C)CO1)[C@@H](C)O` [Epoxomycin, reference compound], the IC50 in [1] (Plasmodium falciparum, NF54, 72 h) amounted to 0.7 nM; in [5] (Plasmodium falciparum), 7 nM.

The term IC50 denotes the midpoint of a concentration-inhibition curve.
